Where “and” joins values, the source holds several entries; their conditions need not be identical. Equal entries are not always repeated.
Tested on: HEK-293T
Experiment: Multiplex assay against HEK293T
Type: toxicity, cell-based
Details: human, number of replicates 2
In short: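 Live cells were stained at seeding with Hoechst33342, BioTracker Green Microtubule Cytoskeleton Dye, MitoTracker Red and Annexin V Alexa Fluor 680. Following compound addition, they were imaged on a CQ1 microscope at 37°C and 5% CO2 and gated by CellPathfinder machine learning into Hoechst high-intensity objects or normal cells, with normal cells split into healthy, pyknosed or fragmented nuclei and pyknosed cells into mitotic or apoptotic. Tubulin, mitochondrial-mass and membrane-permeability phenotypes are per cents of healthy-nucleus cells.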

[1] = 12 h, 1 µM, compound concentration 1 uM
[2] = 12 h, 10 µM, compound concentration 10 uM
[3] = 24 h, 1 µM, compound concentration 1 uM
[4] = 24 h, 10 µM, compound concentration 10 uM
[5] = 48 h, 1 µM, compound concentration 1 uM
[6] = 48 h, 10 µM, compound concentration 10 uM

For `CS(=O)(=O)c1ccc(C(=O)Nc2cccc(COc3ccc(Br)cc3CN3CCC[C@H](O)C3)c2)c(Cl)c1.O=CO`, the “Population Healthy Nuclei (%)” value [1] was 82%, the “Population Mitotic Cells (%)” value [1] was 45% and 44% and the “Total Cell Count” value [1] was 629 and 598. The “Population Healthy Nuclei (%)” value [2] was 85% and 88%, the “Population Mitotic Cells (%)” value [2] was 38% and 41% and the “Total Cell Count” value [2] was 549 and 638. The “Population Healthy Nuclei (%)” value [3] was 83% and 85%, the “Population Mitotic Cells (%)” value [3] was 60% and 48% and the “Total Cell Count” value [3] was 967 and 829. The “Population Healthy Nuclei (%)” value [4] was 83% and 85%, the “Population Mitotic Cells (%)” value [4] was 49% and 30% and the “Total Cell Count” value [4] was 569 and 612. The “Population Healthy Nuclei (%)” value [5] was 82% and 86%, the “Population Mitotic Cells (%)” value [5] was 82% and 78% and the “Total Cell Count” value [5] was 2080 and 1482. For the same compound, the “Population Healthy Nuclei (%)” value [6] was 86% and 84%, the “Population Mitotic Cells (%)” value [6] was 62% and 45% and the “Total Cell Count” value [6] was 820 and 907.

For `Cc1cc(C2CCCNC2)ccc1Nc1ncc(Br)c(NCc2cccc3c2C(C)(C)C(=O)N3)n1` (centres undefined), the “Population Apoptotic (%)” value [1] was 54%, the “Population Fragmented Nuclei (%)” value [1] was 4% and 2% and the “Population Healthy Nuclei (%)” value [1] was 88% and 83%. The “Population Hoechst High Intensity Objects (%)” value [1] was 12% and 15%, the “Population Membrane Permeable-Phenotype (%)” value [1] was 2% and 1% and the “Population Mitochondria Different-Phenotype (%)” value [1] was 46% and 53%. The “Population Mitotic Cells (%)” value [1] was 45%, the “Population Normal (%)” value [1] was 87% and 84% and the “Population Pyknosed Nuclei (%)” value [1] was 7% and 13%. The “Population Tubulin-Different-Phenotype (%)” value [1] was 94% and 92%, the “Total Cell Count” value [1] was 482 and 397 and the “Population Apoptotic (%)” value [2] was 79% and 80%. For the same compound, the “Population Fragmented Nuclei (%)” value [2] was 5% and 6%, the “Population Healthy Nuclei (%)” value [2] was 89% and the “Population Hoechst High Intensity Objects (%)” value [2] was 13% and 15%. The “Population Membrane Permeable-Phenotype (%)” value [2] was 6% and 2%, the “Population Mitochondria Different-Phenotype (%)” value [2] was 44% and 59% and the “Population Mitotic Cells (%)” value [2] was 20%. The “Population Normal (%)” value [2] was 86% and 84%, the “Population Pyknosed Nuclei (%)” value [2] was 5% and 4% and the “Population Tubulin-Different-Phenotype (%)” value [2] was 95%. The “Total Cell Count” value [2] was 520 and 580, the “Population Apoptotic (%)” value [3] was 67% and 55% and the “Population Fragmented Nuclei (%)” value [3] was 8% and 5%. The “Population Healthy Nuclei (%)” value [3] was 84% and 87%, the “Population Hoechst High Intensity Objects (%)” value [3] was 14% and 13% and the “Population Membrane Permeable-Phenotype (%)” value [3] was 1%. For the same compound, the “Population Mitochondria Different-Phenotype (%)” value [3] was 39% and 34%, the “Population Mitotic Cells (%)” value [3] was 32% and 44% and the “Population Normal (%)” value [3] was 85% and 86%. For the same compound, the “Population Pyknosed Nuclei (%)” value [3] was 7% and 6%, the “Population Tubulin-Different-Phenotype (%)” value [3] was 89% and 88% and the “Total Cell Count” value [3] was 567 and 602. For the same compound, the “Population Apoptotic (%)” value [4] was 75% and 80%, the “Population Fragmented Nuclei (%)” value [4] was 4% and 8% and the “Population Healthy Nuclei (%)” value [4] was 89% and 85%. The “Population Hoechst High Intensity Objects (%)” value [4] was 17% and 18%, the “Population Membrane Permeable-Phenotype (%)” value [4] was 8% and 0% and the “Population Mitochondria Different-Phenotype (%)” value [4] was 53% and 64%. For the same compound, the “Population Mitotic Cells (%)” value [4] was 25% and 20%, the “Population Normal (%)” value [4] was 82% and 81% and the “Population Pyknosed Nuclei (%)” value [4] was 5%. For the same compound, the “Population Tubulin-Different-Phenotype (%)” value [4] was 97% and 95%, the “Total Cell Count” value [4] was 550 and 640 and the “Population Apoptotic (%)” value [5] was 26% and 35%. For the same compound, the “Population Fragmented Nuclei (%)” value [5] was 12% and 9%, the “Population Healthy Nuclei (%)” value [5] was 84% and 87% and the “Population Hoechst High Intensity Objects (%)” value [5] was 18% and 20%. The “Population Membrane Permeable-Phenotype (%)” value [5] was 2%, the “Population Mitochondria Different-Phenotype (%)” value [5] was 13% and 17% and the “Population Mitotic Cells (%)” value [5] was 73% and 65%. For the same compound, the “Population Normal (%)” value [5] was 81% and 79%, the “Population Pyknosed Nuclei (%)” value [5] was 3% and 2% and the “Population Tubulin-Different-Phenotype (%)” value [5] was 73% and 85%. The “Total Cell Count” value [5] was 832 and 880, the “Population Apoptotic (%)” value [6] was 74% and 87% and the “Population Fragmented Nuclei (%)” value [6] was 10% and 12%. The “Population Healthy Nuclei (%)” value [6] was 77% and 70%, the “Population Hoechst High Intensity Objects (%)” value [6] was 16% and 24% and the “Population Membrane Permeable-Phenotype (%)” value [6] was 2% and 3%. The “Population Mitochondria Different-Phenotype (%)” value [6] was 65% and 68%, the “Population Mitotic Cells (%)” value [6] was 25% and 12% and the “Population Normal (%)” value [6] was 83% and 75%. The “Population Pyknosed Nuclei (%)” value [6] was 12% and 16%, the “Population Tubulin-Different-Phenotype (%)” value [6] was 91% and the “Total Cell Count” value [6] was 517 and 572.

With `CC1(C)C(=O)N([C@H]2CCc3c(O)cccc32)c2nc(Nc3cccc(CN4CCCC4)c3)ncc21` the “Population Apoptotic (%)” value [1] was 51% and 69%, the “Population Fragmented Nuclei (%)” value [1] was 1% and 2% and the “Population Healthy Nuclei (%)” value [1] was 83% and 87%. For the same compound, the “Population Hoechst High Intensity Objects (%)” value [1] was 19% and 21%, the “Population Membrane Permeable-Phenotype (%)” value [1] was 1% and the “Population Mitochondria Different-Phenotype (%)” value [1] was 70% and 76%. For the same compound, the “Population Mitotic Cells (%)” value [1] was 48% and 30%, the “Population Normal (%)” value [1] was 80% and 78% and the “Population Pyknosed Nuclei (%)” value [1] was 14% and 10%. For the same compound, the “Population Tubulin-Different-Phenotype (%)” value [1] was 89% and 94%, the “Total Cell Count” value [1] was 252 and 277 and the “Population Apoptotic (%)” value [2] was 80% and 74%. For the same compound, the “Population Fragmented Nuclei (%)” value [2] was 1% and 2%, the “Population Healthy Nuclei (%)” value [2] was 80% and 77% and the “Population Hoechst High Intensity Objects (%)” value [2] was 18% and 19%. The “Population Membrane Permeable-Phenotype (%)” value [2] was 2% and 0%, the “Population Mitochondria Different-Phenotype (%)” value [2] was 93% and 97% and the “Population Mitotic Cells (%)” value [2] was 19% and 25%. The “Population Normal (%)” value [2] was 81% and 80%, the “Population Pyknosed Nuclei (%)” value [2] was 17% and 20% and the “Population Tubulin-Different-Phenotype (%)” value [2] was 96% and 97%. For the same compound, the “Total Cell Count” value [2] was 216 and 218, the “Population Apoptotic (%)” value [3] was 88% and 33% and the “Population Fragmented Nuclei (%)” value [3] was 4% and 3%. The “Population Healthy Nuclei (%)” value [3] was 88% and 86%, the “Population Hoechst High Intensity Objects (%)” value [3] was 17% and 25% and the “Population Membrane Permeable-Phenotype (%)” value [3] was 2% and 3%. The “Population Mitochondria Different-Phenotype (%)” value [3] was 60% and 63%, the “Population Normal (%)” value [3] was 82% and 74% and the “Population Pyknosed Nuclei (%)” value [3] was 7% and 9%. The “Population Tubulin-Different-Phenotype (%)” value [3] was 92% and 89%, the “Total Cell Count” value [3] was 296 and 243 and the “Population Apoptotic (%)” value [4] was 90% and 88%. The “Population Fragmented Nuclei (%)” value [4] was 4% and 3%, the “Population Healthy Nuclei (%)” value [4] was 77% and 75% and the “Population Hoechst High Intensity Objects (%)” value [4] was 21%. The “Population Membrane Permeable-Phenotype (%)” value [4] was 3% and 1%, the “Population Mitochondria Different-Phenotype (%)” value [4] was 94% and 96% and the “Population Mitotic Cells (%)” value [4] was 9% and 11%. The “Population Normal (%)” value [4] was 78%, the “Population Pyknosed Nuclei (%)” value [4] was 18% and 21% and the “Population Tubulin-Different-Phenotype (%)” value [4] was 96% and 94%. The “Total Cell Count” value [4] was 220 and 205, the “Population Apoptotic (%)” value [5] was 61% and 45% and the “Population Fragmented Nuclei (%)” value [5] was 7% and 6%. For the same compound, the “Population Healthy Nuclei (%)” value [5] was 87% and 89%, the “Population Hoechst High Intensity Objects (%)” value [5] was 20% and 17% and the “Population Membrane Permeable-Phenotype (%)” value [5] was 2% and 0%. The “Population Mitochondria Different-Phenotype (%)” value [5] was 26% and 29%, the “Population Mitotic Cells (%)” value [5] was 38% and 54% and the “Population Normal (%)” value [5] was 79% and 82%. The “Population Pyknosed Nuclei (%)” value [5] was 4%, the “Population Tubulin-Different-Phenotype (%)” value [5] was 84% and 87% and the “Total Cell Count” value [5] was 362 and 302. For the same compound, the “Population Apoptotic (%)” value [6] was 88% and 89%, the “Population Fragmented Nuclei (%)” value [6] was 3% and 1% and the “Population Healthy Nuclei (%)” value [6] was 71% and 74%. The “Population Hoechst High Intensity Objects (%)” value [6] was 22% and 24%, the “Population Membrane Permeable-Phenotype (%)” value [6] was 0% and the “Population Mitochondria Different-Phenotype (%)” value [6] was 94%. The “Population Mitotic Cells (%)” value [6] was 11% and 10%, the “Population Normal (%)” value [6] was 77% and 75% and the “Population Pyknosed Nuclei (%)” value [6] was 24%. For the same compound, the “Population Tubulin-Different-Phenotype (%)” value [6] was 98% and 97% and the “Total Cell Count” value [6] was 227 and 202.
